Data taken from ChEMBL document CHEMBL1124339, “Conformationally restricted analogues of atriopeptin(103-125)amide” (J Med Chem, 1989).

What was measured:
Oryctolagus cuniculus [1] = species: Oryctolagus cuniculus; assay: Effective concentration in vasorelaxation assay; 0.05-0.3 uM; format: functional
Oryctolagus cuniculus [2] = species: Oryctolagus cuniculus; assay: Relative potency for vasorelaxant activity of the compound; format: functional
Oryctolagus cuniculus [3] = species: Oryctolagus cuniculus; assay: Effective concentration in vasorelaxant assay; 0.05-0.3 uM; format: functional
[4] = system: Atrial natriuretic peptide receptor 3 (Oryctolagus cuniculus); assay: Relative binding potency towards non-vasorelaxant binding site compared to AP(103-126)
Oryctolagus cuniculus [5] = species: Oryctolagus cuniculus; assay: Relative binding potency towards vasorelaxant binding site compared to AP(103-126)
Procedure, shortened: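 Varied unlabeled peptide concentrations; started by adding membranes; 30 min at 25 °C. Filtration with ice-cold buffer, then gamma counting. Nonspecific binding measured with 10^-6 M unlabeled reference peptide. Specific binding fitted by nonlinear least squares.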

## CC[C@H](C)[C@@H]1NC(=O)[C@H](CCCN=C(N)N)NC(=O)[C@H](CC(=O)O)NC(=O)[C@H]([C@@H](C)CC)NC(=O)[C@H](CCCN=C(N)N)NC(=O)CNC(=O)CNC(=O)[C@H](Cc2ccccc2)NC(=O)[C@@H](NC(=O)[C@H](CO)NC(=O)[C@@H](N)CO)CSSC[C@@H](C(=O)N[C@@H](CC(N)=O)C(=O)N[C@@H](CO)C(=O)N[C@@H](Cc2ccccc2)C(=O)N[C@@H](CCCN=C(N)N)C(=O)N[C@@H](Cc2ccc(O)cc2)C(=O)O)NC(=O)CNC(=O)[C@H](CC(C)C)NC(=O)CNC(=O)[C@H](CO)NC(=O)[C@H](CCC(N)=O)NC(=O)[C@H](C)NC(=O)CNC1=O
Oryctolagus cuniculus [1]
  EC50: 50 nM
Oryctolagus cuniculus [2]
  EC50: 2.3 nM

## CC[C@H](C)[C@@H]1NC(=O)[C@H](CCCN=C(N)N)NC(=O)[C@H](CC(=O)O)NC(=O)[C@H]([C@@H](C)CC)NC(=O)[C@H](CCCN=C(N)N)NC(=O)CNC(=O)CNC(=O)[C@H](Cc2ccccc2)NC(=O)[C@@H](NC(=O)[C@H](CO)NC(=O)[C@@H](N)CO)CSSC[C@@H](C(=O)N[C@@H](CC(N)=O)C(=O)N[C@@H](CO)C(=O)N[C@@H](Cc2ccccc2)C(=O)N[C@@H](CCCN=C(N)N)C(N)=O)NC(=O)CNC(=O)[C@H](CC(C)C)NC(=O)CNC(=O)[C@H](CO)NC(=O)[C@H](CCC(N)=O)NC(=O)[C@H](C)NC(=O)CNC1=O
Oryctolagus cuniculus [3]
  EC50: 50 nM

## CC[C@H](C)[C@H]1NC(=O)[C@H](CCCN=C(N)N)NC(=O)[C@H](CC(=O)O)NC(=O)[C@@H]([C@@H](C)CC)NC(=O)[C@H](CCCN=C(N)N)NC(=O)[C@@H](CSCNC(C)=O)NC(=O)CNC(=O)[C@@H](Cc2ccccc2)NC(=O)[C@H](NC(=O)[C@H](CO)NC(=O)[C@@H](N)CO)CSSC[C@H](C(=O)N[C@@H](CC(N)=O)C(=O)N[C@@H](CO)C(=O)N[C@@H](Cc2ccccc2)C(=O)N[C@@H](CCCN=C(N)N)C(N)=O)NC(=O)CNC(=O)[C@@H](CC(C)C)NC(=O)CNC(=O)[C@@H](CSCNC(C)=O)NC(=O)[C@H](CCC(N)=O)NC(=O)[C@@H](C)NC(=O)CNC1=O
[4]
  Relative potency: 0.91
Oryctolagus cuniculus [5]
  Relative potency: 0.91

## CC[C@H](C)[C@@H]1NC(=O)[C@H](CCCN=C(N)N)NC(=O)[C@H](CC(=O)O)NC(=O)[C@H]([C@@H](C)CC)NC(=O)[C@H](CCCN=C(N)N)NC(=O)[C@@H](CCS)NC(=O)CNC(=O)[C@H](Cc2ccccc2)NC(=O)[C@@H](NC(=O)[C@H](CO)NC(=O)[C@@H](N)CO)CSSC[C@@H](C(=O)N[C@@H](CC(N)=O)C(=O)N[C@@H](CO)C(=O)N[C@@H](Cc2ccccc2)C(=O)N[C@@H](CCCN=C(N)N)C(N)=O)NC(=O)CNC(=O)[C@H](CC(C)C)NC(=O)CNC(=O)[C@@H](CCS)NC(=O)[C@H](CCC(N)=O)NC(=O)[C@H](C)NC(=O)CNC1=O
[4]
  Relative potency: 2.8
Oryctolagus cuniculus [5]
  Relative potency: 0.071

## CC[C@H](C)[C@@H]1NC(=O)[C@H](CCCN=C(N)N)NC(=O)[C@H](CC(=O)O)NC(=O)[C@H]([C@@H](C)CC)NC(=O)[C@H](CCCN=C(N)N)NC(=O)[C@@H](CSCNC(C)=O)NC(=O)CNC(=O)[C@H](Cc2ccccc2)NC(=O)[C@@H](NC(=O)[C@H](CO)NC(=O)[C@@H](N)CO)CSSC[C@@H](C(=O)NCC(=O)N[C@@H](CC(C)C)C(=O)NCC(=O)N[C@@H](CSCNC(C)=O)C(=O)N[C@@H](CC(N)=O)C(=O)N[C@@H](CO)C(=O)N[C@@H](Cc2ccccc2)C(=O)N[C@@H](CCCN=C(N)N)C(N)=O)NC(=O)[C@H](CCC(N)=O)NC(=O)[C@H](C)NC(=O)CNC1=O
[4]
  Relative potency: 3.1
Oryctolagus cuniculus [5]
  Relative potency: 0.014

## CC[C@H](C)[C@H](NC(=O)[C@H](CC/N=C(/N)NO)NC(=O)[C@H](CC(=O)O)NC(=O)[C@@H](NC(=O)[C@H](CCN=C(N)N)NC(=O)[C@H](CSCNC(C)=O)NC(=O)CNC(=O)[C@H](Cc1ccccc1)NC(=O)[C@H](CSCNC(C)=O)NC(=O)[C@H](CO)NC(=O)[C@@H](N)CO)[C@@H](C)CC)C(=O)NCC(=O)N[C@@H](C)C(=O)N[C@@H](CCC(N)=O)C(=O)C1SSC[C@@H](C(=O)N[C@@H](CC(N)=O)C(=O)CN[C@@H](CO)C(=O)N[C@@H](Cc2ccccc2)C(=O)N[C@@H](CCCN=C(N)N)C(N)=O)NC(=O)CNC(=O)[C@H](CC(C)C)NC(=O)CNC(=O)[C@H]1N (stereo in doubt; 9b)
[4]
  Relative potency: 2.2
Oryctolagus cuniculus [5]
  Relative potency: 0.0053

## CC[C@H](C)[C@@H]1NC(=O)[C@H](CCCN=C(N)N)NC(=O)[C@H](CC(=O)O)NC(=O)[C@H]([C@@H](C)CC)NC(=O)[C@H](CCCN=C(N)N)NC(=O)[C@@H](CSCNC(C)=O)NC(=O)CNC(=O)[C@H](Cc2ccccc2)NC(=O)[C@@H](NC(=O)[C@H](CO)NC(=O)[C@@H](N)CO)CSSC[C@@H](C(=O)N[C@@H](CC(N)=O)C(=O)N[C@@H](CO)C(=O)N[C@@H](Cc2ccccc2)C(=O)N[C@@H](CCCN=C(N)N)C(N)=O)NC(=O)CNC(=O)[C@H](CC(C)C)NC(=O)CNC(=O)[C@H](CO)NC(=O)[C@H](CCC(N)=O)NC(=O)[C@H](C)NC(=O)CNC1=O
[4]
  Relative potency: 4.3
Oryctolagus cuniculus [5]
  Relative potency: 4.3

## CC[C@H](C)[C@H]1NC(=O)[C@H](CCCN=C(N)N)NC(=O)[C@H](CC(=O)O)NC(=O)[C@@H]([C@@H](C)CC)NC(=O)[C@H](CCCN=C(N)N)NC(=O)[C@H](CSCNC(C)=O)NC(=O)CNC(=O)[C@@H](Cc2ccccc2)NC(=O)[C@H](NC(=O)[C@H](CO)NC(=O)[C@@H](N)CO)CSSC[C@H](C(=O)N[C@@H](CC(N)=O)C(=O)N[C@@H](CO)C(=O)N[C@@H](Cc2ccccc2)C(=O)N[C@@H](CCCN=C(N)N)C(N)=O)NC(=O)CNC(=O)[C@@H](CC(C)C)NC(=O)CNC(=O)[C@H](CSCNC(C)=O)NC(=O)[C@H](CCC(N)=O)NC(=O)[C@@H](C)NC(=O)CNC1=O
[4]
  Relative potency: 0.48
Oryctolagus cuniculus [5]
  Relative potency: 0.48

## CC[C@H](C)[C@@H]1NC(=O)[C@H](CCCN=C(N)N)NC(=O)[C@H](CC(=O)O)NC(=O)[C@H]([C@@H](C)CC)NC(=O)[C@H](CCCN=C(N)N)NC(=O)[C@@H](CCSCNC(C)=O)NC(=O)CNC(=O)[C@H](Cc2ccccc2)NC(=O)[C@@H](NC(=O)[C@H](CO)NC(=O)[C@@H](N)CO)CSSC[C@@H](C(=O)N[C@@H](CC(N)=O)C(=O)N[C@@H](CO)C(=O)N[C@@H](Cc2ccccc2)C(=O)N[C@@H](CCCN=C(N)N)C(N)=O)NC(=O)CNC(=O)[C@H](CC(C)C)NC(=O)CNC(=O)[C@@H](CCSCNC(C)=O)NC(=O)[C@H](CCC(N)=O)NC(=O)[C@H](C)NC(=O)CNC1=O
[4]
  Relative potency: 0.84
Oryctolagus cuniculus [5]
  Relative potency: 0.84
